Runt-CBFb FRET – inhibitors of RUNX1 Runt–CBFb binding, primary screen, biochemical, FRET, Cerulean-Runt, Venus-CBFb, uHTS. Runt-related transcription factor 1 (Homo sapiens) + Core-binding factor subunit beta …. Cerulean-Runt/Venus-CBFb FRET ratio 530/480, 1 h. inhibition, % at 20 µM. hit rate 0.46% among 220,000;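 active = inhibition over about 50% at 20 µM in the single-dose screen, limit read from the data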;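 note: 0% = DMSO wells and 100% = excess unlabeled CBFb competitor control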
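Assay system: Cerulean-Runt domain / Medium: Tris 50 mM pH 7.5, KCl, K2SO4, 0.01% BSA / Timing: protein complex preformed 1 h, compound exposure 1 h, room temperature, dark / Measured by: FRET, excitation 422 nm, emission at 530 and 480 nm / Evaluation: loss of energy transfer signal / Control set: 5 µM unlabeled CBFb as full-inhibition high control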
MEX-5 binding – MEX-5 zinc finger RNA-binding disruptors – biochemical, C. elegans, fluorescence polarization, MLPCN library, primary screen; activity score (negative = inhibition of binding), % at 10 µM; hit rate 0.38% among 300,000; MEX-5/FITC-TCR2 RNA binding; active compounds read low; Zinc finger protein mex-5 (Caenorhabditis elegans), Q9XUB2;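 active = inhibition past about -25% in most replicates, and total fluorescence under double the plate's negative control median, limit read from the data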;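 note: 0% = DMSO and -100% = 5 µM competing unlabeled TCR2 RNA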
LANA-H2A inh – blockers of LANA interaction with H2A/H2B – biochemical, FP readout, HTS, primary screen; cell-free LANA-H2A/H2B peptide, fluorescence polarization; inhibition, % (test concentration not listed); hit rate 0.6% among 320,000; AID 2629, 2010; in the data active = inhibition mostly above about 10%, no sharp cut-off; inactive = mostly below about 6.7%
EBV gp42 inh – Epstein-Barr virus gp42 inhibitors, primary screen, biochemical, uHTS, fluorescence polarization; Glycoprotein 42 (Epstein-Barr virus (strain AG876)), Q1HVG2; Fluorescence polarization binding assay, mP read-out; inhibition, % (tested at 21.74 µM); hit rate 0.42% among 220,000; in the data active = inhibition above about 50%
Target sequence (Q1HVG2 whole entry, looked up): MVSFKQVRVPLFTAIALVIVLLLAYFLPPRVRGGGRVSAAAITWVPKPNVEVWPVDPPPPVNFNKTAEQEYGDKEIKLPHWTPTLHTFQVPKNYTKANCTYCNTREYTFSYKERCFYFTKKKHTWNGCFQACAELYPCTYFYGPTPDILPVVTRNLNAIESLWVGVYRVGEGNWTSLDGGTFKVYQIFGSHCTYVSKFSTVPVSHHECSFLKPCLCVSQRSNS
RanGTP-Impb inh – inhibitors of RanGTP-importin-beta interaction, primary screen, biochemical, FRET, CFP-Ran, YFP-importin-beta, homogeneous; Ran GTPase (GTP-bound) - importin-beta complex; cell-free CFP-Ran/YFP-importin-beta FRET ratio; inhibition, % (concentration not given with the values); hit rate 1.1% among 300,000; AID 2216, 2009;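 active = more than half of the replicate wells show a fall in the fluorescence ratio signal beyond about 16%, limit read from the data, passing the limit was not always enough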;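 note: 0% = DMSO wells and 100% = Ran loaded with GDP instead of GTP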
Runt-SMMHC FRET – inhibitors of RUNX1 Runt–CBFb-SMMHC binding, primary screen, biochemical, FRET, Cerulean-Runt, Venus-CBFb-SMMHC, uHTS. Runt-related transcription factor 1 (Homo sapiens) + Core-binding factor subunit beta …. Cerulean-Runt/Venus-CBFb-SMMHC FRET ratio 530/480, 1 h. inhibition, % at 20 µM. hit rate 0.74% among 220,000. AID 1434, 2008;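 active = mean inhibition across duplicate retests at 20 µM reaching about 50%, limit read from the data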;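 note: 0% = DMSO wells and 100% = wells with excess untagged CBFb-SMMHC; inhibitors lower the FRET ratio by blocking Runt binding to CBFb-SMMHC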
Numbers without * were called inactive; ! = not active in a repeat. Most compounds without a hit are left out; they make up all but 2.4% or so of the library.

Screening CN1CCN(c2nc3c(c(=O)[nH]c(=O)n3C)n2Cc2ccccc2)CC1 returned MEX-5 binding 0.3, LANA-H2A inh 4.3 and RanGTP-Impb inh -3.2.
For CC1Cc2ccccc2N1C(=O)CN(C)CC(=O)Nc1ccc(OC(F)(F)F)cc1 (stereo not drawn) the results were LANA-H2A inh 1.4.
Screening COc1ccc(-c2sc3ccccc3c2-c2ccc(O)cc2)cc1 returned LANA-H2A inh -0.6.
`CCOC(=O)c1c(/N=C/N(C)C)sc(C=O)c1-c1ccccc1` gave Runt-CBFb FRET 102.9*, MEX-5 binding -0.1, LANA-H2A inh 0.3, EBV gp42 inh 4.2, RanGTP-Impb inh 6.4 and Runt-SMMHC FRET 134.4*.
`O=C1/C(=N\S(=O)(=O)c2cccs2)C([n+]2cccc(Cc3ccccc3)c2)=C([O-])c2ccccc21` gave Runt-CBFb FRET -7.8, MEX-5 binding inconclusive, LANA-H2A inh -7.5, EBV gp42 inh 142.3*, RanGTP-Impb inh -81.6 and Runt-SMMHC FRET -2.3.
`COc1ccc2nc3ccccc3nc2c1NC(=O)c1ccc(Cl)cc1Cl` gave Runt-CBFb FRET -418.9, MEX-5 binding -53.2*, LANA-H2A inh 8.3, EBV gp42 inh 24.9, RanGTP-Impb inh -228.1 and Runt-SMMHC FRET -269.4.
Screening Cc1noc(C)c1S(=O)(=O)NC1CCN(Cc2ccccc2)CC1 returned Runt-CBFb FRET 2.6, MEX-5 binding -33.7*, LANA-H2A inh 0.6, EBV gp42 inh 1.9, RanGTP-Impb inh -0.3 and Runt-SMMHC FRET 1.9.
`Cc1ccc(N(C)S(=O)(=O)c2c(C)noc2/C=C/N(C)C)cc1` gave MEX-5 binding -30.1*, LANA-H2A inh -12.0 and RanGTP-Impb inh 0.8.
`C[C@]12C=CC(=O)C=C1CC[C@@H]1C2=CC[C@]2(C)[C@@H](C(=O)CN3CCN(c4cc(N5CCCC5)nc(N5CCCC5)n4)CC3)CC[C@@H]12` gave MEX-5 binding 2.8, LANA-H2A inh 0.2 and RanGTP-Impb inh 65.3*.
Screening Cc1cccn2c(=O)c3cc(S(=O)(=O)c4ccccc4)c(=N)n(CC4CCCO4)c3nc12 (stereo not drawn) returned Runt-CBFb FRET 11.9, MEX-5 binding -38.5*, LANA-H2A inh -0.3, EBV gp42 inh -0.9, RanGTP-Impb inh 158.1* and Runt-SMMHC FRET 81.0*.
O=[N+]([O-])c1ccccc1S(=O)(=O)N(CC1CO1)c1ccccc1 (stereo not drawn) was read as MEX-5 binding 0.2, LANA-H2A inh 13.5* and RanGTP-Impb inh 2.2.
For Cc1c(N=C2N=C(NC(=O)c3ccc(F)cc3)c3ccccc32)c(=O)n(-c2ccccc2)n1C the results were Runt-CBFb FRET -24.7, MEX-5 binding -9.4, LANA-H2A inh 0.5, EBV gp42 inh 115.9*, RanGTP-Impb inh 0.6 and Runt-SMMHC FRET -90.2.
Screening CCOP(=O)(OCC)C(C#N)=C1SCN(c2ccc(Cl)cc2)CS1 returned Runt-CBFb FRET 6.4, MEX-5 binding -3.1, LANA-H2A inh 3.3, EBV gp42 inh -2.7, RanGTP-Impb inh inconclusive and Runt-SMMHC FRET -1.3.
CCN1C(=O)/C(=C2\SC(=S)N(NC(=O)c3ccccc3O)C2=O)c2ccccc21 was read as Runt-CBFb FRET 7.6, MEX-5 binding -39.6*, LANA-H2A inh 0.9, EBV gp42 inh 12.8, RanGTP-Impb inh -1.4 and Runt-SMMHC FRET -3.5.
For O=C(Nc1ccnn1C1CCN(Cc2ccccc2)CC1)C1CCCC1 the results were MEX-5 binding -0.6, LANA-H2A inh 9.2 and RanGTP-Impb inh -1.0.
Screening Cc1c(CCO)c(=O)[nH]n1S(=O)(=O)c1ccc(F)cc1 returned MEX-5 binding -2.6, LANA-H2A inh 14.0* and RanGTP-Impb inh -3.3.
For Cc1cccc(S(=O)(=O)c2c(N)n(Cc3ccco3)c3nc4ccccc4nc23)c1 the results were Runt-CBFb FRET 19.5, MEX-5 binding -0.1, LANA-H2A inh -0.6, EBV gp42 inh 3.7 and RanGTP-Impb inh 18.5*.

Bioassay records deposited in PubChem BioAssay by several laboratories.
